Data reported in ChEMBL document CHEMBL3124820, “Design, synthesis and biological evaluation of hetero-aromatic moieties substituted pyrrole-2-carbonitrile derivatives as dipeptidyl peptidase IV inhibitors” (Eur J Med Chem, 2014).
pIC50: −log10 of the molar value.

Columns and labels:
Mus musculus [1] = experiment: Antidiabetic activity in ICR mouse assessed as decrease in blood glucose AUC (0 to 120 mins) at 30 mg/kg administered for 30 mins prior to glucose challenge measured after 4 hrs by OGTT relative to vehicle-treated control; assay type: functional; parameters: scale not given: the % may be the effect or the level left
Procedure, shortened: (§1)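 ICR mice were fasted 16 h and given one dose in 0.5% methylcellulose vehicle (10 mL/kg). An oral glucose load of 2.5 g/kg followed; methods state 30 min after dosing, the figure legend 4 h.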

Mus musculus [2] = experiment: Antidiabetic activity in C57BKS db/db mouse assessed as blood glucose level at 15 mg/kg/day administered for 5 weeks followed by glucose challenge at 6 hrs starvation of post last dose measured at 90 mins by OGTT (reference value: 27.2 +/- 1.3 mmol/L); assay type: functional
Procedure, shortened: (§2)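 C57BKS db/db mice received 5, 15 or 50 mg/kg/day for 5 weeks. Vehicle was 0.5% methylcellulose at 10 mL/kg/day. In week 5, mice were fasted 6 h and given an oral glucose load of 1.5 g/kg, then blood glucose was recorded over the glucose tolerance test. Data are mean ± SE, compared with Student's t-test.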

Mus musculus [3] = experiment: Antidiabetic activity in C57BKS db/db mouse assessed as blood glucose level at 15 mg/kg/day administered for 5 weeks followed by glucose challenge at 6 hrs starvation of post last dose measured immediately by OGTT (reference value: 25 +/- 1.2 mmol/L); assay type: functional; procedure, shortened: as §2
Mus musculus [4] = experiment: Antidiabetic activity in C57BKS db/db mouse assessed as blood glucose level at 15 mg/kg/day administered for 5 weeks followed by glucose challenge at 6 hrs starvation of post last dose measured at 30 mins by OGTT (reference value: 46.6 +/- 2.2 mmol/L); assay type: functional; procedure, shortened: as §2
Mus musculus [5] = experiment: Antidiabetic activity in C57BKS db/db mouse assessed as blood glucose level at 15 mg/kg/day administered for 5 weeks followed by glucose challenge at 6 hrs starvation of post last dose measured at 120 mins by OGTT (reference value: 28.1 +/- 1.3 mmol/L); assay type: functional; procedure, shortened: as §2
Mus musculus [6] = experiment: Antidiabetic activity in C57BKS db/db mouse assessed as blood glucose level at 15 mg/kg/day administered for 5 weeks followed by glucose challenge at 6 hrs starvation of post last dose measured at 60 mins by OGTT (reference value: 30.2 +/- 1.5 mmol/L); assay type: functional; procedure, shortened: as §2
[7] = Half life in Sprague-Dawley rat at 20 mg/kg, iv; assay type: ADME, organism-based; parameters: dose 20 mg/kg, route intravenous; settings: in vivo
Procedure, shortened: (§3)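 Sprague-Dawley rats were dosed orally or intravenously, and blood was sampled after dosing. Plasma was separated by centrifugation and deproteinized with methanol containing an internal standard. The supernatant was diluted with methanol, centrifuged again and quantified by LC/MS/MS.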

[8] = AUC (0 to infinity) in Sprague-Dawley rat at 20 mg/kg, iv; assay type: ADME, organism-based; parameters: time infinity, dose 20 mg/kg, route intravenous; settings: plasma; procedure, shortened: as §3
Mus musculus [9] = experiment: Antidiabetic activity in C57BKS db/db mouse assessed as blood glucose level at 50 mg/kg/day administered for 5 weeks followed by glucose challenge at 6 hrs starvation of post last dose measured at 90 mins by OGTT (reference value: 27.2 +/- 1.3 mmol/L); assay type: functional; procedure, shortened: as §2
[10] = Mean residence time in Sprague-Dawley rat at 50 mg/kg, po; assay type: ADME, organism-based; parameters: dose 50 mg/kg, route oral; settings: in vivo; procedure, shortened: as §3
Mus musculus [11] = experiment: Antidiabetic activity in ICR mouse assessed as decrease in blood glucose AUC (0 to 120 mins) administered for 30 mins prior to glucose challenge measured after 4 hrs by OGTT; assay type: functional, organism-based
Procedure, shortened: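 ICR mice fasted 16 h, then given a single dose of 15 or 50 mg/kg; vehicle 0.5% methylcellulose (10 mL/kg), LAF237 30 mg/kg as positive control. Oral glucose 2.5 g/kg given 30 min after dosing (legend says 4 h). Blood glucose read at 0, 15, 30, 60, 90, 120 min for AUC0–120. Mean ± SE, n = 10; Student's t-test.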

Mus musculus [12] = experiment: Antidiabetic activity in C57BKS db/db mouse assessed as blood glucose level at 5 mg/kg/day administered for 5 weeks followed by glucose challenge at 6 hrs starvation of post last dose measured at 120 mins by OGTT (reference value: 28.1 +/- 1.3 mmol/L); assay type: functional; procedure, shortened: as §2
[13] = Cmax in Sprague-Dawley rat at 20 mg/kg, iv; assay type: ADME, organism-based; parameters: dose 20 mg/kg, route intravenous; settings: in vivo; procedure, shortened: as §3
[14] = Apparent clearance in Sprague-Dawley rat at 20 mg/kg, iv; assay type: ADME, organism-based; parameters: dose 20 mg/kg, route intravenous; settings: in vivo, read-out: CL(app) (converted); procedure, shortened: as §3
CYP3A4 = CYP3A4 (Homo sapiens, UniProt P08684); experiment: Inhibition of CYP3A4 (unknown origin) at 100 uM relative to control; assay type: ADME
[15] = AUC (0 to t) in Sprague-Dawley rat at 20 mg/kg, iv; assay type: ADME, organism-based; parameters: dose 20 mg/kg, route intravenous; settings: plasma; procedure, shortened: as §3
[16] = Tmax in Sprague-Dawley rat at 50 mg/kg, po; assay type: ADME, organism-based; parameters: dose 50 mg/kg, route oral; settings: in vivo
Procedure, shortened: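 Sprague-Dawley rats dosed orally (i.v. arm run in parallel). Blood collected after dosing and centrifuged to plasma. Plasma deproteinized with methanol containing an internal standard, centrifuged, and the supernatant diluted in methanol and recentrifuged. Drug levels in the supernatant quantified by LC/MS/MS, and Tmax taken from the plasma concentration-time profile.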

Mus musculus [17] = experiment: Antidiabetic activity in ICR mouse assessed as decrease in blood glucose AUC (0 to 120 mins) at 50 mg/kg administered for 30 mins prior to glucose challenge measured after 4 hrs by OGTT relative to vehicle-treated control; assay type: functional; parameters: scale not given: the % may be the effect or the level left; procedure, shortened: as §1
[18] = target: Voltage-gated inwardly rectifying potassium channel KCNH2 (Homo sapiens, UniProt Q12809); experiment: Inhibition of human ERG expressed in CHO-ZG cells after 20 mins by FluxOR thallium assay
[19] = AUC (0 to infinity) in Sprague-Dawley rat at 50 mg/kg, po; assay type: ADME, organism-based; parameters: time infinity, dose 50 mg/kg, route oral; settings: plasma; procedure, shortened: as §3
Mus musculus [20] = experiment: Antidiabetic activity in C57BKS db/db mouse assessed as blood glucose level at 5 mg/kg/day administered for 5 weeks followed by glucose challenge at 6 hrs starvation of post last dose measured at 30 mins by OGTT (reference value: 46.6 +/- 2.2 mmol/L); assay type: functional; procedure, shortened: as §2
[21] = Mean residence time in Sprague-Dawley rat at 20 mg/kg, iv; assay type: ADME, organism-based; parameters: dose 20 mg/kg, route intravenous; settings: in vivo; procedure, shortened: as §3
Mus musculus [22] = experiment: Antidiabetic activity in ICR mouse assessed as decrease in blood glucose AUC (0 to 120 mins) at 15 mg/kg administered for 30 mins prior to glucose challenge measured after 4 hrs by OGTT relative to vehicle-treated control; assay type: functional; parameters: scale not given: the % may be the effect or the level left; procedure, shortened: as §1
Mus musculus [23] = experiment: Antidiabetic activity in C57BKS db/db mouse assessed as blood glucose level at 50 mg/kg/day administered for 5 weeks followed by glucose challenge at 6 hrs starvation of post last dose measured at 120 mins by OGTT (reference value: 28.1 +/- 1.3 mmol/L); assay type: functional; procedure, shortened: as §2
[24] = AUC (0 to t) in Sprague-Dawley rat at 50 mg/kg, po; assay type: ADME, organism-based; parameters: dose 50 mg/kg, route oral; settings: plasma; procedure, shortened: as §3
Mus musculus [25] = experiment: Antidiabetic activity in C57BKS db/db mouse assessed as blood glucose level at 50 mg/kg/day administered for 5 weeks followed by glucose challenge at 6 hrs starvation of post last dose measured immediately by OGTT (reference value: 25 +/- 1.2 mmol/L); assay type: functional; procedure, shortened: as §2
Mus musculus [26] = experiment: Antidiabetic activity in C57BKS db/db mouse assessed as blood glucose level at 5 mg/kg/day administered for 5 weeks followed by glucose challenge at 6 hrs starvation of post last dose measured immediately by OGTT (reference value: 25 +/- 1.2 mmol/L); assay type: functional; procedure, shortened: as §2
[27] = Oral bioavailability in Sprague-Dawley rat at 50 mg/kg; assay type: ADME, organism-based; settings: in vivo; procedure, shortened: as §3
Mus musculus [28] = experiment: Antidiabetic activity in C57BKS db/db mouse assessed as blood glucose level at 50 mg/kg/day administered for 5 weeks followed by glucose challenge at 6 hrs starvation of post last dose measured at 30 mins by OGTT (reference value: 46.6 +/- 2.2 mmol/L); assay type: functional; procedure, shortened: as §2
[29] = Half life in Sprague-Dawley rat at 50 mg/kg, po; assay type: ADME, organism-based; parameters: dose 50 mg/kg, route oral; settings: in vivo; procedure, shortened: as §3
[30] = Tmax in Sprague-Dawley rat at 20 mg/kg, iv; assay type: ADME, organism-based; parameters: dose 20 mg/kg, route intravenous; settings: in vivo; procedure, shortened: as §3
Mus musculus [31] = experiment: Antidiabetic activity in C57BKS db/db mouse assessed as blood glucose level at 50 mg/kg/day administered for 5 weeks followed by glucose challenge at 6 hrs starvation of post last dose measured at 60 mins by OGTT (reference value: 30.2 +/- 1.5 mmol/L); assay type: functional; procedure, shortened: as §2
Mus musculus [32] = experiment: Antidiabetic activity in C57BKS db/db mouse assessed as blood glucose level at 5 mg/kg/day administered for 5 weeks followed by glucose challenge at 6 hrs starvation of post last dose measured at 60 mins by OGTT (reference value: 30.2 +/- 1.5 mmol/L); assay type: functional; procedure, shortened: as §2
[33] = Cmax in Sprague-Dawley rat at 50 mg/kg, po; assay type: ADME, organism-based; parameters: dose 50 mg/kg, route oral; settings: in vivo; procedure, shortened: as §3
CYP2C9 = CYP2C9 (Homo sapiens, UniProt P11712); experiment: Inhibition of CYP2C9 (unknown origin) at 100 uM relative to control; assay type: ADME
Mus musculus [34] = experiment: Antidiabetic activity in C57BKS db/db mouse assessed as blood glucose level at 5 mg/kg/day administered for 5 weeks followed by glucose challenge at 6 hrs starvation of post last dose measured at 90 mins by OGTT (reference value: 27.2 +/- 1.3 mmol/L); assay type: functional; procedure, shortened: as §2

Sequence of CYP3A4 (P08684 whole entry): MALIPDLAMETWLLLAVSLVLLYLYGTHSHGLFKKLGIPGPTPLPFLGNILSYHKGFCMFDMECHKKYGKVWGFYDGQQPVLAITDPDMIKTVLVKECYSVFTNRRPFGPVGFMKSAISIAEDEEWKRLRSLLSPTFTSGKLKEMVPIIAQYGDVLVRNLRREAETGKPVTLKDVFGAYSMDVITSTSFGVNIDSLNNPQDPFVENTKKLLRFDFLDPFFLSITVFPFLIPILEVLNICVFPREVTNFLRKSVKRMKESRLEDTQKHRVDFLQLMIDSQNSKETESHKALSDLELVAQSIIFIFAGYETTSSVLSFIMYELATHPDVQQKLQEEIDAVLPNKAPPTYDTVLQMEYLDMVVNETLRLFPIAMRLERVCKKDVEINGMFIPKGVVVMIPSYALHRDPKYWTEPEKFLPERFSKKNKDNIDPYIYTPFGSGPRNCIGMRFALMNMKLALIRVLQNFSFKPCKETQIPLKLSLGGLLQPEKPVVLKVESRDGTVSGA
Sequence of Voltage-gated inwardly rectifying potassium channel KCNH2 (Q12809 whole entry): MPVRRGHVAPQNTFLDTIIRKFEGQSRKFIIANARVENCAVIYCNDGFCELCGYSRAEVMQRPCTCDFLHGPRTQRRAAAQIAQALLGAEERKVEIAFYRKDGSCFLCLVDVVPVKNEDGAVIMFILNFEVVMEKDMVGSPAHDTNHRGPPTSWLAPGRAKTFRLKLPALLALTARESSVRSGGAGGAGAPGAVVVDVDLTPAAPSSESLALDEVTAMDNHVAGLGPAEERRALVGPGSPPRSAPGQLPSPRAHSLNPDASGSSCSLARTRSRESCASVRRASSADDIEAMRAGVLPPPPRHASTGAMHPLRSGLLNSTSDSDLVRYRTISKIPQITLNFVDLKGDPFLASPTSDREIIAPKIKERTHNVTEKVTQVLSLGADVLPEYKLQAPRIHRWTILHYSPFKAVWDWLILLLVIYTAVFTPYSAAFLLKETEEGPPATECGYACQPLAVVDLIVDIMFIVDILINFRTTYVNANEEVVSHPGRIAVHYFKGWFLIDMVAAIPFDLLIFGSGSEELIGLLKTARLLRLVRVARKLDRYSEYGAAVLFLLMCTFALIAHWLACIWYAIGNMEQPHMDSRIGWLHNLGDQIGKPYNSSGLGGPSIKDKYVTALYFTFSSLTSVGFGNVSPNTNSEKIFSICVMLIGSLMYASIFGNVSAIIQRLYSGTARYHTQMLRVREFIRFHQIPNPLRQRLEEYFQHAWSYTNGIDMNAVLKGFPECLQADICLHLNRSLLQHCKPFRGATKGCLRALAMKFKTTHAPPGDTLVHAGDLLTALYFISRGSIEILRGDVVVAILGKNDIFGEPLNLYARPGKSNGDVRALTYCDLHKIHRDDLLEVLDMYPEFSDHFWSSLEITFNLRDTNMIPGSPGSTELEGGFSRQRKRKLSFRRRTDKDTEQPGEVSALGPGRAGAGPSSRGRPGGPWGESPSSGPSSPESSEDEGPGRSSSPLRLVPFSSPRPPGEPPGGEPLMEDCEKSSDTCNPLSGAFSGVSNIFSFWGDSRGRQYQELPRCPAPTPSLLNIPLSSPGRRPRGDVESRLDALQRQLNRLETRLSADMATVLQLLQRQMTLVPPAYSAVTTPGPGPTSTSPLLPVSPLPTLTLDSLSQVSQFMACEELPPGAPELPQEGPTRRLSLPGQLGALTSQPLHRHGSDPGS
Sequence of CYP2C9 (P11712 whole entry): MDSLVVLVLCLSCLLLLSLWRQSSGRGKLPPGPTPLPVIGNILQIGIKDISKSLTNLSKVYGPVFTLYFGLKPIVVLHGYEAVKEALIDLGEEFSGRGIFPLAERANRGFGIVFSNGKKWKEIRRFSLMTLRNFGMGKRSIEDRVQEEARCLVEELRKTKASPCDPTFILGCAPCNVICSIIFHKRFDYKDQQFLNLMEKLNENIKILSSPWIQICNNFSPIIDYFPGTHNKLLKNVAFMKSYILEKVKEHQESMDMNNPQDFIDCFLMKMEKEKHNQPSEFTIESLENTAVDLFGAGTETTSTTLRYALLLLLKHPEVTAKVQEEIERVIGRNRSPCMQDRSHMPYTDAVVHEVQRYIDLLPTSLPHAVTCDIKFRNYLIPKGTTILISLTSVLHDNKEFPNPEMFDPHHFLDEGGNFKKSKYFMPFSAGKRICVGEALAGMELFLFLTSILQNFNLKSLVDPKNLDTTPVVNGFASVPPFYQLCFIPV

In the case of N#C[C@@H]1CCCN1C(=O)CNC12CC3CC(CC(O)(C3)C1)C2 [VILDAGLIPTIN], the Activity (Mus musculus [1]) was 19.9%, the Activity (Mus musculus [2]) was 20.7 mmol/L and the Activity (Mus musculus [3]) was 17.9 mmol/L. The Activity (Mus musculus [4]) was 31.3 mmol/L, the Activity (Mus musculus [5]) was 21.4 mmol/L and the Activity (Mus musculus [6]) was 21 mmol/L.
N#C[C@@H]1C[C@H](F)CN1C(=O)[C@@H](N)Cc1cscn1 gave a half-life [7] of 2.27 h, an AUC(0-inf) [8] of 2900 ng·h/mL and an Activity (Mus musculus [9]) of 20.5 mmol/L. For the same compound, the MRT [10] was 1.47 h, the Activity (Mus musculus [11]) was “Dose-dependent effect” and the Activity (Mus musculus [2]) was 20.8 mmol/L. The Activity (Mus musculus [12]) was 24.5 mmol/L, the Activity (Mus musculus [3]) was 18 mmol/L and the Cmax [13] was 2960 ng/mL. The clearance [14] was 116 mL/min/kg, the inhibition at 100 µM (CYP3A4) was 7.4% and the AUC(0-t) [15] was 2890 ng·h/mL. For the same compound, the Tmax [16] was 0.3 h, the Activity (Mus musculus [17]) was 12.8% and the pIC50 [18] was 3.75. It also gave an AUC(0-inf) [19] of 2840 ng·h/mL, an Activity (Mus musculus [20]) of 45.1 mmol/L and an MRT [21] of 1.48 h. For the same compound, the Activity (Mus musculus [22]) was 10.7%, the Activity (Mus musculus [23]) was 20.4 mmol/L and the Activity (Mus musculus [4]) was 41.3 mmol/L. For the same compound, the AUC(0-t) [24] was 2730 ng·h/mL, the Activity (Mus musculus [25]) was 18.1 mmol/L and the Activity (Mus musculus [5]) was 20.6 mmol/L. The Activity (Mus musculus [26]) was 21.5 mmol/L, the Activity (Mus musculus [6]) was 21.8 mmol/L and the bioavailability [27] was 37.8%. It also gave an Activity (Mus musculus [28]) of 38 mmol/L, a half-life [29] of 1.45 h and a Tmax [30] of 0.3 h. It also gave an Activity (Mus musculus [31]) of 19.9 mmol/L, an Activity (Mus musculus [32]) of 27.5 mmol/L and a Cmax [33] of 2710 ng/mL. It also gave an inhibition at 100 µM (CYP2C9) of 11.2% and an Activity (Mus musculus [34]) of 24.1 mmol/L.
